Data on 9 compounds can be found in ChEMBL document CHEMBL1126988, “Quinolone antibacterials containing the new 7-[3-(1-aminoethyl)-1- pyrrolidinyl] side chain: the effects of the 1-aminoethyl moiety and its stereochemical configurations on potency and in vivo efficacy” (J Med Chem, 1993).

Values after ≈ are worked out from the molar mass of the structure shown.

Holding throughout (type): functional
In assay [1] the test system is Streptococcus pyogenes. Put plainly: Antibacterial activity measured as mouse protection against Streptococcus pyogenes C 203 after subcutaneous administration. The following applies: for ED50: Streptococcus pyogenes, C 203, sc, read-out: PD50.
For assay [2], the system named is Streptococcus pyogenes. Put plainly: Compounds were evaluated in vivo for antibacterial activity for mouse protection against Streptococcus pyogenes C 203 after oral administration. The note with it: for ED50: Streptococcus pyogenes, C 203, po, read-out: PD50.
The test system of the next assay is Klebsiella pneumoniae. Description: Minimum inhibitory concentration was evaluated in vitro against Klebsiella pneumoniae MGH2. Put shortly:
(§1)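 Standard microtitration broth assay against a panel of 10 Gram-positive and Gram-negative organisms. MIC read in µg/mL and averaged over multiple experiments.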

In the next assay the test system is Pseudomonas aeruginosa. Put plainly: Minimum inhibitory concentration was evaluated in vitro against Pseudomonas aeruginosa UI-18. Put shortly: as §1
For another assay, the system named is Providencia rettgeri. Description: Minimum inhibitory concentration was evaluated in vitro against Providencia rettgeri M1771. Put shortly: as §1
Assay [3] has as its system Escherichia coli. Description: Antibacterial activity against Escherichia coli Vogel after oral administration in mouse. The following applies: Escherichia coli, po; read-out: PD50.
The subject of assay [4] is Escherichia coli. Description: Antibacterial activity in vitro against Escherichia coli Vogel. Put shortly: as §1
The subject of assay [5] is Staphylococcus aureus. Description: Minimum inhibitory concentration was evaluated in vitro against Staphylococcus aureus H 228. Put shortly: as §1
The test system of assay [6] is Staphylococcus aureus. Description: Minimum inhibitory concentration was evaluated in vitro against Staphylococcus aureus UC 76. The gist of the method: as §1
In assay [7] the test system is Escherichia coli. Put plainly: Antibacterial activity against Escherichia coli Vogel after subcutaneous administration in mouse. The note with it: Escherichia coli, sc; read-out: PD50.
Assay [8] deals with Streptococcus pyogenes. Description: Minimum inhibitory concentration was evaluated in vitro against Streptococcus pyogenes C 203. The gist of the method:
as §1

The test system of the next assay is Streptococcus pneumoniae. Description: Minimum inhibitory concentration was evaluated in vitro against Streptococcus pneumoniae SV-1. The gist of the method: as §1
The subject of another assay is Enterococcus faecalis. Put plainly: Minimum inhibitory concentration was evaluated in vitro against Enterococcus faecalis MGH-2. Put shortly: as §1
The subject of another assay is Enterobacter cloacae. Put plainly: Minimum inhibitory concentration in vitro against Enterobacter cloacae MA 2646.
Setting [9] is: Klebsiella pneumoniae, read-out: MIC.
Where [10] appears, read: Pseudomonas aeruginosa, read-out: MIC.
[11] abbreviates: Providencia rettgeri, read-out: MIC.
Where [12] appears, read: Escherichia coli, read-out: MIC.
[13] abbreviates: Staphylococcus aureus, read-out: MIC.
[14] abbreviates: Streptococcus pyogenes, read-out: MIC.
Setting [15] is: Enterococcus faecalis, read-out: MIC.
Setting [16] is: Enterobacter cloacae, read-out: MIC.
[17] abbreviates: Streptococcus pneumoniae, read-out: MIC.

With `CCn1cc(C(=O)O)c(=O)c2cc(F)c(N3CCC(N)C3)c(F)c21` (stereo not given), the ED50 in the assay on Streptococcus pyogenes [1] was 7 mg/kg; in the assay with Streptococcus pyogenes [2], 21 mg/kg; in the assay with Escherichia coli [3], 3 mg/kg; in the assay with Escherichia coli [7], 1 mg/kg. Further, the MIC with Klebsiella pneumoniae (setting [9]) is 0.1 µg/mL (≈ 0.296 µM); in the assay on Pseudomonas aeruginosa (setting [10]), 0.2 µg/mL (≈ 0.593 µM); in the assay with Providencia rettgeri (setting [11]) it was 0.1 µg/mL (≈ 0.296 µM); in the assay on Escherichia coli [4] (setting [12]), 0.05 µg/mL (≈ 0.148 µM); in the assay with Staphylococcus aureus [5] (setting [13]), 0.2 µg/mL (≈ 0.593 µM); with Staphylococcus aureus [6] (setting [13]) it was 0.05 µg/mL (≈ 0.148 µM).
In the case of `C[C@H](N)[C@H]1CCN(c2c(F)c(N)c3c(=O)c(C(=O)O)cn(C4CC4)c3c2F)C1` (stereo in doubt; 32F-S,R), the PD50 with Streptococcus pyogenes [1] was determined as 4 mg/kg; with Streptococcus pyogenes [2] it was 14 mg/kg. Besides, the MIC in the assay on Klebsiella pneumoniae is 0.1 µg/mL (≈ 0.255 µM); against Streptococcus pyogenes [8], 0.013 µg/mL (≈ 0.0331 µM); against Pseudomonas aeruginosa, 0.8 µg/mL (≈ 2.04 µM); with Providencia rettgeri it was 0.2 µg/mL (≈ 0.51 µM); in the assay on Streptococcus pneumoniae, 0.013 µg/mL (≈ 0.0331 µM); with Escherichia coli [4], 0.05 µg/mL (≈ 0.127 µM). Besides, the minimum inhibitory concentration (MIC) against Enterococcus faecalis is 0.05 µg/mL (≈ 0.127 µM); in the assay on Staphylococcus aureus [5] it was 0.025 µg/mL (≈ 0.0637 µM); against Enterobacter cloacae it was 0.1 µg/mL (≈ 0.255 µM); with Staphylococcus aureus [6] it was 0.006 µg/mL (≈ 0.0153 µM).
`CN[C@H](C)[C@H]1CCN(c2c(F)c(N)c3c(=O)c(C(=O)O)cn(C4CC4)c3c2F)C1`: the PD50 in the assay on Streptococcus pyogenes [1] and with Streptococcus pyogenes [2] was 13 mg/kg each time. Besides, the MIC against Klebsiella pneumoniae was determined as 0.8 µg/mL (≈ 1.97 µM); with Streptococcus pyogenes [8], 0.2 µg/mL (≈ 0.492 µM); in the assay with Pseudomonas aeruginosa, 3.1 µg/mL (≈ 7.63 µM); in the assay on Providencia rettgeri, 0.8 µg/mL (≈ 1.97 µM); against Streptococcus pneumoniae it was 0.2 µg/mL (≈ 0.492 µM); against Escherichia coli [4] it was 0.2 µg/mL (≈ 0.492 µM). For the same compound, the MIC in the assay with Enterococcus faecalis was 0.2 µg/mL (≈ 0.492 µM); against Staphylococcus aureus [5], 0.1 µg/mL (≈ 0.246 µM); with Enterobacter cloacae it was 0.2 µg/mL (≈ 0.492 µM); in the assay with Staphylococcus aureus [6] it was 0.05 µg/mL (≈ 0.123 µM).
As for `CCN[C@@H](C)[C@@H]1CCN(c2c(F)c(N)c3c(=O)c(C(=O)O)cn(C4CC4)c3c2F)C1` (stereo in doubt; 32H-S,R), the values for the PD50 in the assay with Streptococcus pyogenes [1] and in the assay with Streptococcus pyogenes [2] were 3 mg/kg and 6 mg/kg, respectively. In addition, the MIC against Klebsiella pneumoniae was found to be 0.1 µg/mL (≈ 0.238 µM); against Streptococcus pyogenes [8] it was 0.013 µg/mL (≈ 0.0309 µM); in the assay on Pseudomonas aeruginosa, 0.8 µg/mL (≈ 1.9 µM); against Providencia rettgeri, 0.4 µg/mL (≈ 0.951 µM); with Streptococcus pneumoniae, 0.013 µg/mL (≈ 0.0309 µM); against Escherichia coli [4] it was 0.1 µg/mL (≈ 0.238 µM). The MIC against Enterococcus faecalis was 0.025 µg/mL (≈ 0.0595 µM); with Staphylococcus aureus [5], 0.013 µg/mL (≈ 0.0309 µM); with Enterobacter cloacae, 0.1 µg/mL (≈ 0.238 µM); in the assay with Staphylococcus aureus [6], 0.003 µg/mL (≈ 0.00714 µM).
As to `CCNCC1CCN(c2c(F)cc3c(=O)c(C(=O)O)cn(C4CC4)c3c2C(F)(F)F)C1` (stereo not given), the ED50 came to 1 mg/kg with Streptococcus pyogenes [1], 2 mg/kg in the assay on Streptococcus pyogenes [2], 5 mg/kg in the assay on Escherichia coli [3] and 2 mg/kg in the assay with Escherichia coli [7]. The minimal inhibitory concentration (MIC) with Staphylococcus aureus [6] (setting [13]) stood at 0.025 µg/mL (≈ 0.0566 µM).
As for `CN[C@H](C)[C@H]1CCN(c2cc3c(cc2F)c(=O)c(C(=O)O)cn3C2CC2)C1`, the values for the PD50 in the assay on Streptococcus pyogenes [1] and in the assay with Streptococcus pyogenes [2] were 7 mg/kg and 82 mg/kg, respectively. Also, the MIC is 0.4 µg/mL (≈ 1.07 µM) in the assay on Klebsiella pneumoniae (setting [9]); 0.1 µg/mL (≈ 0.268 µM) with Streptococcus pyogenes [8] (setting [14]); 3.1 µg/mL (≈ 8.3 µM) in the assay on Pseudomonas aeruginosa (setting [10]); 0.8 µg/mL (≈ 2.14 µM) in the assay on Providencia rettgeri (setting [11]); 0.2 µg/mL (≈ 0.536 µM) in the assay on Streptococcus pneumoniae; 0.2 µg/mL (≈ 0.536 µM) in the assay on Escherichia coli [4] (setting [12]). Further, the MIC in the assay on Enterococcus faecalis (setting [15]) came to 0.2 µg/mL (≈ 0.536 µM); in the assay on Staphylococcus aureus [5] (setting [13]), 0.4 µg/mL (≈ 1.07 µM); in the assay on Enterobacter cloacae (setting [16]) it was 0.2 µg/mL (≈ 0.536 µM); with Staphylococcus aureus [6] (setting [13]), 0.05 µg/mL (≈ 0.134 µM).
`CN[C@H](C)[C@@H]1CCN(c2cc3c(cc2F)c(=O)c(C(=O)O)cn3C2CC2)C1`: the figures for the ED50 in the assay with Streptococcus pyogenes [1] and in the assay with Streptococcus pyogenes [2] were 3 mg/kg and 36 mg/kg, respectively. The MIC in the assay with Klebsiella pneumoniae (setting [9]) turned out to be 0.4 µg/mL (≈ 1.07 µM); with Streptococcus pyogenes [8] (setting [14]) it was 0.05 µg/mL (≈ 0.134 µM); in the assay with Pseudomonas aeruginosa (setting [10]), 1.6 µg/mL (≈ 4.28 µM); in the assay with Providencia rettgeri (setting [11]) it was 0.8 µg/mL (≈ 2.14 µM); in the assay on Streptococcus pneumoniae (setting [17]), 0.05 µg/mL (≈ 0.134 µM); in the assay with Escherichia coli [4] (setting [12]), 0.1 µg/mL (≈ 0.268 µM). Moreover, the MIC in the assay on Enterococcus faecalis (setting [15]) stood at 0.2 µg/mL (≈ 0.536 µM); with Staphylococcus aureus [5] (setting [13]) it was 0.2 µg/mL (≈ 0.536 µM); with Enterobacter cloacae (setting [16]), 0.2 µg/mL (≈ 0.536 µM); in the assay on Staphylococcus aureus [6] (setting [13]), 0.05 µg/mL (≈ 0.134 µM).
Take `CCNCC1CCN(c2cc3c(cc2F)c(=O)c(C(=O)O)cn3C2CC2)C1` (stereo not given): the ED50 was determined as 5 mg/kg with Streptococcus pyogenes [1] and 3 mg/kg in the assay with Escherichia coli [7]. Also, the minimal inhibitory concentration (MIC) with Staphylococcus aureus [6] (setting [13]) was determined as 0.013 µg/mL (≈ 0.0348 µM).
On to `CCN[C@H](C)[C@@H]1CCN(c2nc3c(cc2F)c(=O)c(C(=O)O)cn3-c2ccc(F)cc2F)C1`, for which the ED50 was found to be 6 mg/kg in the assay on Streptococcus pyogenes [1] and 10 mg/kg in the assay with Streptococcus pyogenes [2]. The minimal inhibitory concentration (MIC) in the assay with Klebsiella pneumoniae (setting [9]) was 1.6 µg/mL (≈ 3.47 µM); with Streptococcus pyogenes [8] (setting [14]), 0.2 µg/mL (≈ 0.434 µM); in the assay with Pseudomonas aeruginosa (setting [10]) it was 3.1 µg/mL (≈ 6.73 µM); in the assay with Providencia rettgeri (setting [11]), 3.1 µg/mL (≈ 6.73 µM); with Streptococcus pneumoniae (setting [17]) it was 0.2 µg/mL (≈ 0.434 µM); with Escherichia coli [4] (setting [12]), 0.8 µg/mL (≈ 1.74 µM). Besides, the minimal inhibitory concentration (MIC) with Enterococcus faecalis (setting [15]) stood at 0.4 µg/mL (≈ 0.869 µM); with Staphylococcus aureus [5] (setting [13]) it was 0.2 µg/mL (≈ 0.434 µM); with Enterobacter cloacae (setting [16]) it was 0.8 µg/mL (≈ 1.74 µM); in the assay on Staphylococcus aureus [6] (setting [13]), 0.05 µg/mL (≈ 0.109 µM).

As a reminder, the MIC is the lowest concentration found to suppress growth.
